SR-BI uptake up: activators of SR-BI mediated DiI-HDL uptake, primary screen, ldlA[mSR-BI] CHO cells, DiI fluorescence; 3 h; 100 = double the neutral-control signal; activation, % at 12.5 µM; 320,000 compounds, 0.096% hits; AID 504775, 2011;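 active = mean replicate activation of at least 60% and every replicate at or above 60%; inconclusive = mean or all-replicate condition met, but not both; inactive = mean below 60% and not all replicates reaching 60%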;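 also: 0% = median plate neutral-control signal and 100% = twice that signal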
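Assay system: CHO ldlA[mSR-BI] cells, LDL receptor-null, SR-BI overexpressing; medium: Ham's F12 with 0.5% BSA, HEPES 25 mM, pH 7.4; also added: DiI-HDL 10 µg/mL; timing: 3 h uptake period with compound, 37 °C; signal: DiI fluorescence, bottom read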
SR-BI DiI inh: inhibitors of SR-BI mediated HDL lipid uptake, primary screen, ldlA[mSR-BI] cells, fluorescence, single point; inhibition, % at 12.5 µM; 320,000 compounds, 0.96% hits; Scavenger receptor class B member 1 (Mus musculus), Q61009; ldlA[mSR-BI] CHO cells, DiI-HDL uptake fluorescence, 3 h;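 active = mean replicate inhibition of at least 70% and a set share of replicates each scoring 70 or more; inconclusive = meets just one of the two criteria; inactive = fails both criteria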;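 also: 0% = median of neutral control wells and 100% = median of positive control wells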
Target sequence (Q61009 whole entry, looked up): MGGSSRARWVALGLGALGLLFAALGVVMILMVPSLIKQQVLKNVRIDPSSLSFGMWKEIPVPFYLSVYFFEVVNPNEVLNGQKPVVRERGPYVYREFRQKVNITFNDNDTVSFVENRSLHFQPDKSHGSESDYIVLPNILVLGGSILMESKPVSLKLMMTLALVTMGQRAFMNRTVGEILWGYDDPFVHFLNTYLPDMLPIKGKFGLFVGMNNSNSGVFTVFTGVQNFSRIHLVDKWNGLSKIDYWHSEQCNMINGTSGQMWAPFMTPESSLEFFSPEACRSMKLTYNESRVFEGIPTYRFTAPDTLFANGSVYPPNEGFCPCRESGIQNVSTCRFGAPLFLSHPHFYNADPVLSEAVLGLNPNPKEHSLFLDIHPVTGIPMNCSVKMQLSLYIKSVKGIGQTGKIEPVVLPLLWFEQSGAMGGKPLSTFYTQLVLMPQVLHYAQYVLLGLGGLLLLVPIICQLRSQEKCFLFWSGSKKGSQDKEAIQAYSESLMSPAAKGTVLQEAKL
MITF act: activators of MITF-driven TRPM1 promoter reporter, primary screen, cell-based, SK-MEL-5, luciferase, single point; SK-MEL-5 TRPM1-promoter luciferase, 24 h; % of positive control, neutral wells = 0; AID 588334, 2011; 300,000 compounds, 0.75% hits; activation, % at 12.5 µM;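 active = mean activation of at least 80% with every replicate also reaching 80%; inconclusive = mean reaches 80% but some replicate falls short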;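 also: 0% = neutral control wells and 100% = parthenolide positive control wells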
Wnt act: Wnt/beta-catenin pathway activators, primary screen, cell-based, plate reader, single point. Wnt/beta-catenin reporter cell assay, activator. activation, % at 9.35 µM. 300,000 compounds, 1.2% hits. AID 743398, 2014; in the data active = activation above about 30%, passing the limit was not always enough; inconclusive = no clear call, values can overlap the other calls;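 also: 0% = neutral control wells and 100% = positive control wells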
HSF-1 act: HSF-1 activators, primary screen, NIH3T3-HGL cells, MG132 stress, luminescence, single point | activation, % at 9 µM | 300,000 compounds, 1.7% hits | NIH3T3-HGL HSF-1 luciferase reporter, 8 h; 100% = twice DMSO control signal;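 active = mean replicate activation of at least 50% with a set share of replicates each reaching 50%; inconclusive = only one of those two conditions met; inactive = mean below 50% and too few replicates reaching it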;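 also: 0% = median of the neutral control wells and 100% = twice that signal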
Numbers without * were called inactive; ? = inconclusive; · = not tested or not shown. Most compounds without a hit are left out; they make up all but 3.6% or so of the library.

SMILES	SR-BI uptake up	SR-BI DiI inh	MITF act	Wnt act	HSF-1 act
NC(=O)c1ccc(OCc2ccccc2)nc1	24.8	-24.8	87.9*	2.3	·
CC[C@H]1O[C@H](C)CC2=C1C(=O)OC(C)(C)O2	·	·	·	-6.4	·
O=[N+]([O-])c1ccc(COc2cccc(CO)c2)cc1	·	·	·	11.7	·
CC(C)(C)C(=O)N1CCN(c2ccc(NC(=O)c3ccc([N+](=O)[O-])o3)cc2)CC1	12.9	-12.9	-81.5	-11.5	-5.2
CCCC[C@H](CN[C@@H](CNC)[C@H](C)CC)NCCC12CCC(CC1)C2	41.5	-41.5	-93.0	-13.3	-1.9
COc1ccc(/C=N/NC(=O)c2sc3nc(C)cc(C)c3c2N)cc1	-68.1	68.1	·	-2.7	6.9
CCOC(=O)CSc1nc(C2CC2)cc(-c2ccc(F)cc2)c1C#N	-71.9	71.9*	10.1	-5.6	13.3
CCOC(=O)c1cc(NC(=O)COc2ccc([N+](=O)[O-])cc2)cc(C(=O)OCC)c1	7.7	-7.7	-15.0	-5.9	53.3*
Cc1c(C(=O)NCc2ccc(Cl)c(Cl)c2)sc(=O)n1Cc1ccc(C(=O)N(C)C)cc1	·	·	·	-1.9	·
CCOC(=O)c1cn[nH]c1NC(=S)Nc1ccc(Cl)cc1	·	·	·	35.6*	-46.0
O=C(Nc1nc2ccccc2s1)Nc1ccc(F)cc1F	-6.8	6.8	·	37.9*	50.2*
COc1cccc(/C=N/NC(=O)c2cc3cc([N+](=O)[O-])ccc3s2)c1O	-125.5	125.5*	-76.2	-2.4	-40.6
O=[N+]([O-])c1c(Nc2cccc(O)c2)cc(Cl)c2nonc12	10.9	-10.9	·	-18.1	163.8*
Cc1ccc(-c2cnc(C(O)c3cc(C)cc(C)c3)[nH]2)cc1 (stereo not given)	·	·	·	-4.6	·
COc1ccc(C(=O)Nc2cccc(OC(=O)c3ccc(C)c(C)c3)c2)cc1	-6.0	6.0	36.2	15.9	17.6
CC(=O)c1c(C)[nH]c(C(=O)OCc2csc(CC(=O)Nc3ccccc3C)n2)c1C	-73.2	73.2*	-22.2	5.2	·
Cc1cc(Br)c(OCc2ccc(C(=O)N/N=C3\CC4CC=CC34)cc2)c(Br)c1 (stereo not given)	-84.1	84.1*	-2.1	-6.1	4.7
CCOC(=O)C1=C(C(=O)OCC)C2N(Cc3ccc(Br)cc3)c3ccccc3[C@@]23C[C@@H](C(=O)OC)N(S(=O)(=O)c2ccc(Br)cc2)C3=N1 (stereo not given in full)	·	·	·	-1.2	·
C/C(Cl)=C/Cc1c(C)[nH]c2ccc(C)cc2c1=O	-15.9	15.9	·	11.3	58.2*
COC(=O)c1ccc(NC(=O)CCOc2ccccc2)cc1	15.5	-15.5	-0.4	0.6	11.5
O=[N+]([O-])c1cccnc1Oc1ccc(C2SCCS2)cc1	-12.4	12.4	103.3*	50.9*	34.8
CCCn1c2ccc(/C(C)=N\O)cc2c2cc(/C(C)=N/O)ccc21	-100.7	100.7*	8.9	·	16.0
Cc1ccc(NN2C(=O)C=C(c3ccc(Cl)cc3)C2=O)cc1	-5.7	5.7	-19.6	·	59.8*
Cc1ccc(-c2nc3ccccc3o2)cc1NC(=S)NC(=O)/C=C/c1ccco1	-45.8	45.8	-9.3	2.6	48.4
O=C(C1CCN(c2nnc(-n3cccc3)s2)CC1)N1CCN(c2cccc(C(F)(F)F)c2)CC1	-71.9	71.9*	2.1	·	2.9
SMILES	SR-BI uptake up	SR-BI DiI inh	MITF act	Wnt act	HSF-1 act
CCc1cccc(CC)c1NC(=O)c1cccc(S(=O)(=O)N2CCN(C)CC2)c1	18.3	-18.3	2.1	0.8	-9.0
O=C1c2cccc3cccc(c23)C(=O)N1CCN1CCN(CC(O)COc2ccc3ccccc3c2)CC1 (stereo not given)	-59.3	59.3	8.3	-1.1	17.5
C=CC(=O)NC1CCCCN(C)C1=O (stereo not given)	·	·	·	-0.6	·
CC(=O)OCCN1c2ccccc2Sc2cnccc21	·	·	·	-2.1	·
Cc1ccc2c(c1)COc1c3ccc(C(=O)N[C@@H](CO)C(C)C)cc3nn1-2	-21.3	21.3	114.1*	33.6*	36.5
CSc1ccccc1OCc1cc(C(=O)N(C)Cc2ccncn2)no1	-33.0	33.0	116.7*	16.5	16.8
O=C1ON=C(c2ccccc2)/C1=C\c1ccco1	16.6	-16.6	·	-1.3	-14.7
c1ccc(-c2cnc(-c3cccnc3)o2)cc1	-20.1	20.1	60.3	·	·
CCCC(=O)N1CCC1(C)C(=O)Nc1ccc2nccnc2c1 (stereo not given)	·	·	·	-4.1	·
O=C(Nc1cnc2ccccc2c1)N1CCOCC1	35.3	-35.3	27.2	·	25.5
CC(NS(=O)(=O)c1cc2c3c(c1)CCN3C(=O)CC2)c1ccccc1 (stereo not given)	·	·	·	1.1	·
COc1cccc(NC(=O)CSc2nnc(Cn3cnc([N+](=O)[O-])n3)n2C)c1	29.2	-29.2	1.3	-10.1	2.2
COc1ccc(NC(=O)N(C)C[C@@H]2OCCCC[C@@H](C)Oc3ccc(NS(C)(=O)=O)cc3C(=O)N([C@H](C)CO)C[C@@H]2C)cc1	·	·	·	0.0	·
CCC(=O)N(C)C[C@H]1Oc2cc(Br)ccc2S(=O)(=O)N([C@@H](C)CO)C[C@H]1C	·	·	·	0.9	·
O=C(Nc1ccc2ncccc2c1)c1ccccc1Br	213.7*	-213.7	·	·	8.1
CC(=O)Nc1nc2ccc(-c3nc4ccccc4o3)cc2s1	-31.8	31.8	18.0	79.5*	25.7
COC(=O)c1cc2c(-c3ccccc3)cc3ccccn3c-2c1C(=O)OC	-84.5	84.5*	15.5	·	22.8
O=C(NC1CCCCC1)C(c1ccncc1)N(Cc1ccccc1)C(=O)c1ccc(-c2ccccc2)[nH]1 (stereo not given)	-0.2	0.2	·	·	55.5*
S=c1[nH]nc(-c2ccco2)n1/N=C/C(Cl)=C/c1ccccc1	-5.9	5.9	·	-2.7	181.9*
Cc1nc(-c2ccccc2)nc2[nH]c(C(C)C)cc(=O)c12	-52.6	52.6	5.2	67.5*	-5.6
CCOc1ccccc1NC(=O)Nc1ccsc1C(=O)OC	-78.6	78.6*	-10.7	-2.1	-0.3
CCOC(=O)C1=CCN(S(=O)(=O)c2ccccc2)C1c1ccccc1 (stereo not given)	·	·	·	-1.7	·
Cc1ccccc1NC(=O)c1nc(S(C)(=O)=O)ncc1Cl	18.3	-18.3	·	-3.4	113.3*
COc1ccccc1-c1cc(C(F)(F)F)nc(S(=O)(=O)CCCC(=O)NC(C)C)n1	29.2	-29.2	-85.2	·	171.8*
COc1ccc(C(=O)COC(=O)c2cc(=O)[nH]c3ccccc23)c(OC)c1	-52.8	52.8	100.0*	26.5	49.3
COc1ccc2sc(NCc3ccccc3)nc2c1	5.0	-5.0	111.0*	33.0*	13.2
CN(C)S(=O)(=O)c1ccc2c(c1)nc(CCC(=O)NCC(=O)Nc1ccc(F)c(F)c1F)n2C	·	·	·	-1.9	·
COC(=O)c1ccsc1NC(=O)CCc1ccccc1	39.3	-39.3	34.1	18.1	67.5*
O=C(Nc1cccc(F)c1)N1CCc2nc(NCc3cccc(Oc4ccccc4)c3)ncc2C1	·	·	·	-4.2	·
